Assay results published in ChEMBL document CHEMBL4152196, “Design, synthesis and biological evaluation of novel trimethylangelicin analogues targeting nuclear factor kB (NF-kB)” (Eur J Med Chem, 2018).
pIC50: −log10 of the molar value. Active and inactive are the calls of the source. The calls are words filed in the database; no cut-off is given here.

How the values were obtained:
Salmon testes DNA [1] = assay: Induction of damage in salmon testes DNA at 100 uM in presence of 2.5 to 7.5 J/cm2 UVA irradiation by ethidium bromide dye-based agarose gel electrophoresis analysis; assay type: nucleic-acid assay; settings: salmonidae
Salmonella typhimurium [2] = assay: Genotoxicity in Salmonella typhimurium TA98 assessed as revertant colonies at 5 uL/plate in absence of Sprague-Dawley rat S9 metabolic activation after 72 hrs by Ames test (reference value: 1); assay type: toxicity, organism-based; settings: salmonella enterica subsp. enterica serovar typhimurium
Salmonella typhimurium [3] = assay: Genotoxicity in Salmonella typhimurium TA98 assessed as revertant colonies at 1 uL/plate in absence of Sprague-Dawley rat S9 metabolic activation after 72 hrs by Ames test (reference value: 1); assay type: toxicity, organism-based; settings: salmonella enterica subsp. enterica serovar typhimurium
Salmonella typhimurium [4] = assay: Genotoxicity in Salmonella typhimurium TA98 assessed as revertant colonies at 10 uL/plate in absence of Sprague-Dawley rat S9 metabolic activation after 72 hrs by Ames test (reference value: 1); assay type: toxicity, organism-based; settings: salmonella enterica subsp. enterica serovar typhimurium
Salmonella typhimurium [5] = assay: Genotoxicity in Salmonella typhimurium TA98 assessed as revertant colonies at 50 uL/plate in absence of Sprague-Dawley rat S9 metabolic activation after 72 hrs by Ames test (reference value: 1); assay type: toxicity, organism-based; settings: salmonella enterica subsp. enterica serovar typhimurium
Salmonella typhimurium [6] = assay: Genotoxicity in Salmonella typhimurium TA98 assessed as revertant colonies at 100 uL/plate in absence of Sprague-Dawley rat S9 metabolic activation after 72 hrs by Ames test (reference value: 1); assay type: toxicity, organism-based; settings: salmonella enterica subsp. enterica serovar typhimurium
Salmonella typhimurium [7] = assay: Genotoxicity in Salmonella typhimurium TA98 assessed as revertant colonies at 1 uL/plate in presence of Sprague-Dawley rat S9 metabolic activation after 72 hrs by Ames test (reference value: 1); assay type: toxicity, organism-based; settings: salmonella enterica subsp. enterica serovar typhimurium
Salmonella typhimurium [8] = assay: Genotoxicity in Salmonella typhimurium TA98 assessed as revertant colonies at 5 uL/plate in presence of Sprague-Dawley rat S9 metabolic activation after 72 hrs by Ames test (reference value: 1); assay type: toxicity, organism-based; settings: salmonella enterica subsp. enterica serovar typhimurium
Salmonella typhimurium [9] = assay: Genotoxicity in Salmonella typhimurium TA98 assessed as revertant colonies at 10 uL/plate in presence of Sprague-Dawley rat S9 metabolic activation after 72 hrs by Ames test (reference value: 1); assay type: toxicity, organism-based; settings: salmonella enterica subsp. enterica serovar typhimurium
Salmonella typhimurium [10] = assay: Genotoxicity in Salmonella typhimurium TA98 assessed as revertant colonies at 50 uL/plate in presence of Sprague-Dawley rat S9 metabolic activation after 72 hrs by Ames test (reference value: 1); assay type: toxicity, organism-based; settings: salmonella enterica subsp. enterica serovar typhimurium
Salmonella typhimurium [11] = assay: Genotoxicity in Salmonella typhimurium TA98 assessed as revertant colonies at 100 uL/plate in presence of Sprague-Dawley rat S9 metabolic activation after 72 hrs by Ames test (reference value: 1); assay type: toxicity, organism-based; settings: salmonella enterica subsp. enterica serovar typhimurium
Salmonella typhimurium [12] = assay: Genotoxicity in Salmonella typhimurium TA100 assessed as revertant colonies at 1 uL/plate in absence of Sprague-Dawley rat S9 metabolic activation after 72 hrs by Ames test (reference value: 1); assay type: toxicity, organism-based; settings: salmonella enterica subsp. enterica serovar typhimurium
Salmonella typhimurium [13] = assay: Genotoxicity in Salmonella typhimurium TA100 assessed as revertant colonies at 5 uL/plate in absence of Sprague-Dawley rat S9 metabolic activation after 72 hrs by Ames test (reference value: 1); assay type: toxicity, organism-based; settings: salmonella enterica subsp. enterica serovar typhimurium
Salmonella typhimurium [14] = assay: Genotoxicity in Salmonella typhimurium TA100 assessed as revertant colonies at 10 uL/plate in absence of Sprague-Dawley rat S9 metabolic activation after 72 hrs by Ames test (reference value: 1); assay type: toxicity, organism-based; settings: salmonella enterica subsp. enterica serovar typhimurium
Salmonella typhimurium [15] = assay: Genotoxicity in Salmonella typhimurium TA100 assessed as revertant colonies at 50 uL/plate in absence of Sprague-Dawley rat S9 metabolic activation after 72 hrs by Ames test (reference value: 1); assay type: toxicity, organism-based; settings: salmonella enterica subsp. enterica serovar typhimurium
Salmonella typhimurium [16] = assay: Genotoxicity in Salmonella typhimurium TA100 assessed as revertant colonies at 100 uL/plate in absence of Sprague-Dawley rat S9 metabolic activation after 72 hrs by Ames test (reference value: 1); assay type: toxicity, organism-based; settings: salmonella enterica subsp. enterica serovar typhimurium
Salmonella typhimurium [17] = assay: Genotoxicity in Salmonella typhimurium TA100 assessed as revertant colonies at 1 uL/plate in presence of Sprague-Dawley rat S9 metabolic activation after 72 hrs by Ames test (reference value: 1); assay type: toxicity, organism-based; settings: salmonella enterica subsp. enterica serovar typhimurium
Salmonella typhimurium [18] = assay: Genotoxicity in Salmonella typhimurium TA100 assessed as revertant colonies at 5 uL/plate in presence of Sprague-Dawley rat S9 metabolic activation after 72 hrs by Ames test (reference value: 1); assay type: toxicity, organism-based; settings: salmonella enterica subsp. enterica serovar typhimurium
Salmonella typhimurium [19] = assay: Genotoxicity in Salmonella typhimurium TA100 assessed as revertant colonies at 10 uL/plate in presence of Sprague-Dawley rat S9 metabolic activation after 72 hrs by Ames test (reference value: 1); assay type: toxicity, organism-based; settings: salmonella enterica subsp. enterica serovar typhimurium
Salmonella typhimurium [20] = assay: Genotoxicity in Salmonella typhimurium TA100 assessed as revertant colonies at 50 uL/plate in presence of Sprague-Dawley rat S9 metabolic activation after 72 hrs by Ames test (reference value: 1); assay type: toxicity, organism-based; settings: salmonella enterica subsp. enterica serovar typhimurium
Salmonella typhimurium [21] = assay: Genotoxicity in Salmonella typhimurium TA100 assessed as revertant colonies at 100 uL/plate in presence of Sprague-Dawley rat S9 metabolic activation after 72 hrs by Ames test (reference value: 1); assay type: toxicity, organism-based; settings: salmonella enterica subsp. enterica serovar typhimurium
Homo sapiens [22] = organism: Homo sapiens; assay: Inhibition of NF-kappaB (unknown origin) assessed as decrease in NF-kappaB/DNA interaction at 12.5 to 100 uM using 32P-labeled target NF-kappaB double-stranded oligonucleotide after 30 mins by EMSA
Summary of the method: (§1)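 Purified NF-κB p50 (0.1 µl/20 µl, 50 gsu) was combined with 0.25 ng of ³²P-labeled double-stranded NF-κB consensus oligonucleotide. Bound 30 min at room temperature, then run on 6% polyacrylamide in 0.25× TBE at 200 V. IC₅₀ is 50% inhibition of the complex.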

Salmon testes DNA [23] = assay: Induction of damage in salmon testes DNA at 100 uM in absence of 2.5 to 7.5 J/cm2 UVA irradiation by ethidium bromide dye-based agarose gel electrophoresis analysis; assay type: nucleic-acid assay; settings: salmonidae
[24] = Inhibition of NF-kappaB (unknown origin) assessed as decrease in NF-kappaB/DNA interaction using 32P-labeled target NF-kappaB double-stranded oligonucleotide after 30 mins by EMSA; set-up: species or system Homo sapiens; summary of the method: as §1
IB3-1 = assay: Antiproliferative activity against human IB3-1 cells after 2 days by cell counting analysis; assay type: cell-based; settings: IB3-1, 48 h
Summary of the method: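 IB3-1 cells from a CF patient (ΔF508/W1282X), immortalized with adeno12/SV40, grown in LHC-8 with 5% FBS and no gentamycin at 37°C/5% CO₂. Treated at 12.5, 25, 50, 100, 200 and 800 µM. Cells counted by Coulter counter after 2 days, with untreated cells in log phase. IC₅₀ is the concentration giving 50% inhibition of cell growth.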

Homo sapiens [25] = organism: Homo sapiens; assay: Inhibition of NF-kappaB (unknown origin) assessed as decrease in NF-kappaB/DNA interaction at 12.5 uM using 32P-labeled target NF-kappaB double-stranded oligonucleotide after 30 mins by EMSA

Cc1cc(=O)oc2c1cc(C)c1occ(C)c12
Activity (Salmon testes DNA [1]): Active | T/C (Salmonella typhimurium [2]): 0.63 | T/C (Salmonella typhimurium [3]): 1.03 | T/C (Salmonella typhimurium [4]): 1.16 | T/C (Salmonella typhimurium [5]): 0.97 | T/C (Salmonella typhimurium [6]): 1.22 | T/C (Salmonella typhimurium [7]): 0.75 | T/C (Salmonella typhimurium [8]): 1.9 | T/C (Salmonella typhimurium [9]): 4.5 | T/C (Salmonella typhimurium [10]): 8.25 | T/C (Salmonella typhimurium [11]): 6.86 | T/C (Salmonella typhimurium [12]): 0.99 | T/C (Salmonella typhimurium [13]): 1.03 | T/C (Salmonella typhimurium [14]): 1.06 | T/C (Salmonella typhimurium [15]): 1.09 | T/C (Salmonella typhimurium [16]): 1.03 | T/C (Salmonella typhimurium [17]): 1.1 | T/C (Salmonella typhimurium [18]): 1 | T/C (Salmonella typhimurium [19]): 1.04 | T/C (Salmonella typhimurium [20]): 1.16 | T/C (Salmonella typhimurium [21]): 2.52 | inhibition (Homo sapiens [22]): Active | Activity (Salmon testes DNA [23]): Active

CCCc1cc(=O)oc2c1cc(CC)c1occ(C)c12
pIC50 [24]: 4.70 | pIC50 (IB3-1): 3.79 | inhibition (Homo sapiens [22]): Active

CCc1cc(=O)oc2c1cc(C)c1occ(C)c12
inhibition (Homo sapiens [25]): Active | pIC50 [24]: 5.10 | pIC50 (IB3-1): 4.30 | inhibition (Homo sapiens [22]): Active

CCCc1cc(=O)oc2c1cc(C)c1occ(C)c12
pIC50 [24]: 4.66 | pIC50 (IB3-1): 3.70 | inhibition (Homo sapiens [22]): Active

CCc1cc(=O)oc2c1cc(CC)c1occ(C)c12
pIC50 [24]: 4.75 | pIC50 (IB3-1): < 3.70 | inhibition (Homo sapiens [22]): Active

CCc1cc2c(C)cc(=O)oc2c2c(C)coc12
pIC50 [24]: 4.62 | pIC50 (IB3-1): < 3.70 | inhibition (Homo sapiens [22]): Active

Cc1cc2c(C(C)C)cc(=O)oc2c2c(C)coc12
pIC50 [24]: 4.72 | pIC50 (IB3-1): < 3.70 | inhibition (Homo sapiens [22]): Active
